From paper PMC7821153 (Chemical Biology & Drug Design, 2020)

How the values were obtained:
Type in all cases: cell-based
[1] = tested on: HIV-1 NNRTI-resistant mutant K103N/Y181C; assay: Single-round infectivity assay, K103N/Y181C; details: Human immunodeficiency virus 1, read-out: EC50 K103N/Y181C
Summary of the method: (§1)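 Single-round infection with the HIV-1-based vector pNLNgoMIVR-ΔENV.LUC (Env-deleted, luciferase-carrying) bearing the indicated RT mutation(s), used to derive EC50. The mutant vectors are previously described constructs.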

[2] = tested on: HIV-1 NNRTI-resistant mutant H221Y; assay: Single-round infectivity assay, H221Y; details: Human immunodeficiency virus 1, read-out: EC50 H221Y
Summary of the method: as §1

[3] = tested on: HIV-1 NNRTI-resistant mutant K103N; assay: Single-round infectivity assay, K103N; details: Human immunodeficiency virus 1, read-out: EC50 K103N
Summary of the method: as §1

[4] = tested on: HIV-1 NNRTI-resistant mutant Y188L; assay: Single-round infectivity assay, Y188L; details: Human immunodeficiency virus 1, read-out: EC50 Y188L
Summary of the method: as §1

[5] = tested on: HIV-1 NNRTI-resistant mutant E138K; assay: Single-round infectivity assay, E138K; details: Human immunodeficiency virus 1, read-out: EC50 E138K
Summary of the method: as §1

[6] = tested on: HIV-1 NNRTI-resistant mutant M230L; assay: Single-round infectivity assay, M230L; details: Human immunodeficiency virus 1, read-out: EC50 M230L
Summary of the method: as §1

[7] = tested on: HIV-1 NNRTI-resistant mutant K103N/P225H; assay: Single-round infectivity assay, K103N/P225H; details: Human immunodeficiency virus 1, read-out: EC50 K103N/P225H
Summary of the method: as §1

[8] = tested on: HIV-1 NNRTI-resistant mutant V106A/G190A/F227L; assay: Single-round infectivity assay, V106A/G190A/F227L; details: Human immunodeficiency virus 1, read-out: EC50 V106A/G190A/F227L
Summary of the method: as §1

[9] = tested on: HIV-1 NNRTI-resistant mutant Y181C; assay: Single-round infectivity assay, Y181C; details: Human immunodeficiency virus 1, read-out: EC50 Y181C
Summary of the method: as §1

[10] = tested on: HIV-1 RT-resistant mutant K101E; assay: Single-round infectivity assay, K101E; details: Human immunodeficiency virus 1, read-out: EC50 K101E
Summary of the method: as §1

[11] = tested on: HIV-1 NNRTI-resistant mutant L100I/K103N; assay: Single-round infectivity assay, L100I/K103N; details: Human immunodeficiency virus 1, read-out: EC50 L100I/K103N
Summary of the method: as §1

[12] = Cellular cytotoxicity, ATP-dependent luminescence assay
Summary of the method: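 Cytotoxicity measured by ATP-dependent luminescence, with CC50 derived. Values are from three independent experiments (n = 3), and standard deviations are reported.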

WT HIV-1 = assay: Single-round infectivity assay, WT RT vector; details: for EC50: Human immunodeficiency virus 1, read-out: EC50 WT; for TI (therapeutic index): calculated from CC50 and WT EC50
Summary of the method: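 Single-round infection with an HIV-1-based vector (pNLNgoMIVR-ΔENV.LUC, Env-deleted, luciferase-carrying) with wild-type RT, used to derive EC50. Therapeutic index is calculated from CC50 (ATP-dependent luminescence assay) and wild-type EC50. Three independent experiments (n = 3), with standard deviations.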

[13] = tested on: HIV-1 NNRTI-resistant mutant L100I; assay: Single-round infectivity assay, L100I; details: Human immunodeficiency virus 1, read-out: EC50 L100I
Summary of the method: as §1

[14] = tested on: HIV-1 DOR-resistant mutant V106A/F227L; assay: Single-round infectivity assay, V106A/F227L; details: read-out: EC50 V106A/F227L; single-round infection, n = 3
Summary of the method: as §1

[15] = tested on: HIV-1 RT-resistant mutant K101E/M184I; assay: Single-round infectivity assay, K101E/M184I; details: read-out: EC50 K101E/M184I; single-round infection, n = 3
Summary of the method: as §1

[16] = tested on: HIV-1 RT-resistant mutant K101E/M184V; assay: Single-round infectivity assay, K101E/M184V; details: read-out: EC50 K101E/M184V; single-round infection, n = 3
Summary of the method: as §1

[17] = tested on: HIV-1 NNRTI-resistant mutant G190A; assay: Single-round infectivity assay, G190A; details: read-out: EC50 G190A; single-round infection, n = 3
Summary of the method: as §1

[18] = tested on: HIV-1 DOR-resistant mutant V106A/F227L/L234I; assay: Single-round infectivity assay, V106A/F227L/L234I; details: read-out: EC50 V106A/F227L/L234I; single-round infection, n = 3
Summary of the method: as §1

[19] = tested on: HIV-1 NNRTI-resistant mutant P236L; assay: Single-round infectivity assay, P236L; details: read-out: EC50 P236L; single-round infection, n = 3
Summary of the method: as §1

[20] = tested on: HIV-1 RT-resistant mutant D67E; assay: Single-round infectivity assay, D67E; details: read-out: EC50 D67E; single-round infection, n = 3
Summary of the method: as §1

[21] = tested on: HIV-1 DOR-resistant mutant L234I; assay: Single-round infectivity assay, L234I; details: read-out: EC50 L234I; single-round infection, n = 3
Summary of the method: as §1

[22] = tested on: HIV-1 NNRTI-resistant mutant G190S; assay: Single-round infectivity assay, G190S; details: read-out: EC50 G190S; single-round infection, n = 3
Summary of the method: as §1

[23] = tested on: HIV-1 NNRTI-resistant mutant K101P; assay: Single-round infectivity assay, K101P; details: read-out: EC50 K101P; single-round infection, n = 3
Summary of the method: as §1

[24] = tested on: HIV-1 DOR-resistant mutant V106A/L234I; assay: Single-round infectivity assay, V106A/L234I; details: read-out: EC50 V106A/L234I; single-round infection, n = 3
Summary of the method: as §1

Structure (SMILES)	EC50 [1] [nM]	EC50 [2] [nM]	EC50 [3] [nM]	EC50 [4] [nM]	EC50 [5] [nM]	EC50 [6] [nM]	EC50 [7] [nM]	EC50 [8] [nM]	EC50 [9] [nM]	EC50 [10] [nM]	EC50 [11] [nM]	CC50 [12] [µM]	EC50 (WT HIV-1) [nM]	TI (therapeutic index) (WT HIV-1)	EC50 [13] [nM]	EC50 [18] [nM]	also measured
O=C1Nc2ccc(Cl)cc2[C@@](C#CC2CC2)(C(F)(F)F)O1 [EFV, efavirenz, reference compound]	36 ± 8.4	2.2 ± 0.4	35.8 ± 9.1	76.8 ± 6.5	2.5 ± 0.4	14.3 ± 2	50.4 ± 3.1	185 ± 19.8	1.6 ± 0.1	11 ± 1.2	488 ± 50	36.4 ± 1.6	0.9 ± 0.1	>25,000	5.4 ± 0.9	–	–
Cc1cc(/C=C/C#N)cc(C)c1Nc1ccnc(Nc2ccc(C#N)cc2)n1 [RPV, rilpivirine, reference compound]	3.5 ± 0.3	1.3 ± 0.1	1 ± 0.2	2.3 ± 0.2	1 ± 0.1	1.7	0.6 ± 0.2	0.5 ± 0.02	1.4 ± 0.4	2.6 ± 1.6	2.3 ± 0.2	–	–	>25,000	0.1 ± 0.03	–	EC50 [14]: 0.8 ± 0.1 nM
Cc1cc(/C=C/C#N)cc(C)c1Nc1nc(Nc2ccc3cc(C#N)ccc3c2)ncc1N [Compound 7, (E)‐6‐((5‐amino‐4‐((4‐(2‐cyanovinyl)‐2,6‐dimethylphenyl)amino)pyrimidin‐2‐yl)amino)‐2‐naphthonitrile]	156 ± 12.7	2.8 ± 0.2	4 ± 0.8	152 ± 21.3	27.6 ± 2.4	21.4 ± 4.2	25.3 ± 3	5.2 ± 1	15.6 ± 2	9.9 ± 2	265 ± 5.9	23 ± 2.3	2.3 ± 0.3	10,000	4.5 ± 0.4	3.5 ± 0.2	EC50 [15]: 9.4 ± 0.4 nM; EC50 [16]: 3 ± 0.3 nM; EC50 [17]: 1.4 ± 0.1 nM; EC50 [19]: 1.2 ± 0.3 nM; EC50 [20]: 9.7 ± 1.2 nM
Cc1cc(/C=C/C#N)cc(C)c1Nc1ncc2ncn(-c3c(C)cc(/C=C/C#N)cc3C)c2n1 [Compound 9, (E)‐3‐(4‐((9‐(4‐((E)‐2‐cyanovinyl)‐2,6‐dimethylphenyl)‐9H‐purin‐2‐yl)amino)‐3,5‐dimethylphenyl)acrylonitrile]	> 5000	19.4 ± 2.2	48 ± 4.2	> 5000	150 ± 6.9	–	–	–	> 5000	–	–	192 ± 11	10.4 ± 0.6	18,423	156 ± 30.6	–	–
Cc1cc(/C=C/C#N)cc(C)c1-n1cnc2cnc(Nc3ccc(/C=C/C#N)cc3)nc21 [Compound 13, (E)‐3‐(4‐((9‐(4‐((E)‐2‐cyanovinyl)‐2,6‐dimethylphenyl)‐9H‐purin‐2‐yl)amino)phenyl)acrylonitrile]	323 ± 56.7	2.6 ± 0.7	9.3 ± 0.7	208 ± 12	29.1 ± 1.9	60 ± 0.9	29.1 ± 1.6	4.7 ± 0.9	92.4 ± 10	9.7 ± 1.2	252 ± 21.9	> 250	1.4 ± 0.2	>25,000	28.6 ± 7.6	5.4 ± 1.1	EC50 [21]: 1.8 ± 0.4 nM; EC50 [22]: 1.2 ± 0.3 nM; EC50 [15]: 7 ± 0.6 nM; EC50 [16]: 3.9 ± 0.6 nM; EC50 [19]: 1.1 ± 0.05 nM; EC50 [20]: 9.5 ± 1.8 nM
Cc1cc(/C=C/C#N)cc(C)c1Nc1nc(Nc2ccc(/C=C/C#N)cc2)ncc1N [Compound 12, (E)‐3‐(4‐((5‐amino‐2‐((4‐((E)‐2‐cyanovinyl)phenyl)amino)pyrimidin‐4‐yl)amino)‐3,5‐dimethylphenyl)acrylonitrile]	22.4 ± 1.1	1.6 ± 0.1	1.6 ± 0.2	44 ± 2.6	6.5 ± 0.9	16.9 ± 1.2	1.6 ± 0.2	2.5 ± 0.5	5.3 ± 0.8	3.4 ± 0.1	16.1 ± 0.2	32.2 ± 1.5	1.2 ± 0.2	>25,000	1.8 ± 0.2	1.3 ± 0.1	EC50 [23]: 126 ± 29.4 nM; EC50 [24]: 1.4 ± 0.5 nM; EC50 [14]: 2 ± 0.1 nM
Cc1cc(/C=C/C#N)cc(C)c1Nc1ncc(N)c(Nc2c(C)cc(/C=C/C#N)cc2C)n1 [Compound 6, (2E,2′E)‐3,3′‐(((5‐aminopyrimidine‐2,4‐diyl)bis(azanediyl))bis(3,5‐dimethyl‐4,1‐phenylene))diacrylonitrile]	> 5000	79.2 ± 6.4	75.5 ± 5.6	> 5000	1070 ± 60	–	–	–	2760 ± 580	–	–	44.9 ± 0.6	27.2 ± 3.3	1,651	3640	–	–
Cc1cc(/C=C/C#N)cc(C)c1-n1cnc2cnc(Nc3ccc4cc(/C=C/C#N)ccc4c3)nc21 [Compound 11, (E)‐3‐(6‐((9‐(4‐((E)‐2‐cyanovinyl)‐2,6‐dimethylphenyl)‐9H‐purin‐2‐yl)amino)naphthalen‐2‐yl)acrylonitrile]	> 5000	17.1 ± 2.1	232 ± 22.3	> 5000	> 5000	–	–	–	> 5000	–	–	17.1 ± 0.8	10.2 ± 1.9	1,676	78 ± 11.7	–	–
Cc1cc(/C=C/C#N)cc(C)c1Nc1nc(Nc2ccc3cc(/C=C/C#N)ccc3c2)ncc1N [Compound 8, (E)‐3‐(4‐((5‐amino‐2‐((6‐((E)‐2‐cyanovinyl)naphthalen‐2‐yl)amino)pyrimidin‐4‐yl)amino)‐3,5‐dimethylphenyl)acrylonitrile]	1990	18.7 ± 2.5	121 ± 9.7	3070	534 ± 27.1	–	–	–	264 ± 15.9	–	–	10.8 ± 0.7	6.8 ± 0.6	1,588	242 ± 35.4	–	–
Cn1c(Cn2ccc(C(F)(F)F)c(Oc3cc(Cl)cc(C#N)c3)c2=O)n[nH]c1=O [DOR, doravirine, reference compound]	11.3 ± 5.9	4.6 ± 1.8	4.5 ± 2.8	> 100	13.9 ± 2.4	51.1 ± 6.5	25.3 ± 4.5	> 100	2 ± 0.2	0.4 ± 0.04	2 ± 0.8	–	–	>25,000	1.1 ± 0.2	–	–
